Test results taken from the EternaBench riboswitch data.

System: MS2 coat protein
Assay: apparent Kd, MS2 coat protein; higher = weaker binding; RNA-MaP array; FMN 200 µM where present
In short: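 Designs were transcribed by stalled E. coli RNA polymerase on Illumina sequencing-chip clusters. They were titrated with SNAP-549-labelled MS2 coat protein from 0.7 or 1.5 nM, doubling to 3 µM, in 100 mM Tris-HCl pH 7.5, 80 mM KCl, 4 mM MgCl2, BSA, DTT, yeast tRNA and Tween-20, without and then with constant ligand. The apparent Kd is the median of filtered per-cluster fits after normalisation of green signal to red-channel RNA signal and control-cluster median Fmax.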

[1] = designed as: OFF switch for flavin mononucleotide, no ligand
[2] = ligand present: flavin mononucleotide, designed as: OFF switch for flavin mononucleotide
[3] = designed as: ON switch for flavin mononucleotide, no ligand
[4] = ligand present: flavin mononucleotide, designed as: ON switch for flavin mononucleotide

“GGUCGGAAUUUCGACGGCCUGAGGGAGGAUAUACAAGGCCGGCGUCGCACAUGAGGAUCACCCAUGUAGAAGGCCCAAGGCCUG” was tested, and the “apparent Kd” value [1] was 6 nM and the “apparent Kd” value [2] was 7.2 nM.
For “CUAAGUGCCGGAGGAUAUACAUGAGGAUCACCCAUGUCAGUCUGUUUACAUGUAGAAGGCCGGCGAACAAAGAACUUGCCACGA”, the “apparent Kd” value [1] was 43.8 nM and the “apparent Kd” value [2] was 242 nM.
In the case of “GCUCGAUGUGCUGAAAACAUGAGGAUCACCCAUGUAGAUGAUCAGGAUAUUUACGUGCUUUAUGUAGAGAAGGGAUCAUCGAGC”, the “apparent Kd” value [3] is reported as 64 nM and the “apparent Kd” value [4] is reported as 27.7 nM.
For “AGGAGAAAUGUAGGAUAUGGGCGGGCAUAUGGGCAAAGCGCAUAUGCCCGCCCAGAAGGACAUGAGGAUCACCCAUGUUUCCCU”, the “apparent Kd” value [1] was 13.2 nM and the “apparent Kd” value [2] was 11.1 nM.
With “CGGAGACAUGAGGAUCACCCAUGUGAGGAUAUGCAAGCCCGACUGAUCGUUAGCCUAUGUAGAAGGCACGGGUC” the “apparent Kd” value [1] was 21.3 nM and the “apparent Kd” value [2] was 20 nM.
With “UUUAGGAGUCAAGGAUAUGCUACCGUUUCGGUAGCAGAAGGUGAUCACAUGAGGAUCACCCAUGUAUGCAUGCGUGAGCGUGCU” the “apparent Kd” value [3] was 50.1 nM and the “apparent Kd” value [4] was 623 nM.
“GUCGAGUGAGGAUAUGGUGAGUAGUGCCUGAGCGCUGCUCACCAGAAGGCACAUGAGGAUCACCCAUGUAUGUC” was tested, and the “apparent Kd” value [1] was 13.7 nM and the “apparent Kd” value [2] was 20.7 nM.
For “GGACGUCACAUGAACAUGAGGAUCACCCAUGUAACUAGACAUGAGGAUAUGGAUCCUAAUUGGAUCCAGAAGGCAUGGACGUCC”, the “apparent Kd” value [3] was 199 nM and the “apparent Kd” value [4] was 32.1 nM.
In the case of “UCUACGCGAAUCAAGAUGGAUAGCACAUGAGGAUCACCCAUGUAGGAUAUGCUACACAAAGUGUAGCAGAAGGACAAGCGUAGA”, the “apparent Kd” value [1] is reported as 26.5 nM and the “apparent Kd” value [2] is reported as 38.3 nM.
In the case of “UGGUACAUCGGAGGAUAUCGUGUGUAAACAUGAGGAUCACCCAUGUCAUACGAGAGUAUGUAGAUCGAGAAGGCCGAUGUACCU”, the “apparent Kd” value [3] is reported as 16.7 nM and the “apparent Kd” value [4] is reported as 16.2 nM.
In the case of “ACGGUGGUCACAGGAUAUCCGGCGCGCGUGCCUGGAGAAGGGUGACUCAGAACCACAUGAGGAUCACCCAUGUGCCUUGCCGUA”, the “apparent Kd” value [3] is reported as 169 nM and the “apparent Kd” value [4] is reported as 49.2 nM.
“UGGAUGUAAGAGAAGGAGGACUUCAUGAGGAUCACCCAUGUGUUAGUACUUAGGAUAUUUGACAACAUGAGGAUCACCCAUGUC” was tested, and the “apparent Kd” value [3] was 75.6 nM and the “apparent Kd” value [4] was 67.8 nM.
With “GUGUUGUAUGUAGGAUAUGCAUACUGUUAGUAUGCAGAAGGACAUGAGGAUCACCCAUGUAUAUUAUUAUUAUAUAUCAUACAU” the “apparent Kd” value [1] was 21.1 nM and the “apparent Kd” value [2] was 36.8 nM.
“UUUAUAAAUUAGAAGGCAUGAUGAAUUACAAUAGACAUGAGGAUCACCCAUGUGUAUUCAUGUCAUGAGGAUAUAGUCAUAUAU” was tested, and the “apparent Kd” value [3] was 8.91 nM and the “apparent Kd” value [4] was 6.45 nM.
In the case of “UACUGACAUGAGGAUCACCCAUGUGAGGAUAUUCUCCUGCUAAAUUAAUGGUGGGUGUGAAGAAGGCACAAGGA”, the “apparent Kd” value [1] is reported as 37.3 nM and the “apparent Kd” value [2] is reported as 120 nM.
For “AGCUUGAGAGGAUAUACUUGAGUGAUAAAAGUCUGAUAACUACAUGAGGAUCACCCAUGUAGAAGGCUCUAGCA”, the “apparent Kd” value [1] was 18.3 nM and the “apparent Kd” value [2] was 47.8 nM.
With “GUGUACGAAGGAUAUACAUGAGGAUCACCCAUGUGAAUAAGAUAGAAUAAGAUAAAGUGUAGAAGGUCGAGUGU” the “apparent Kd” value [1] was 33 nM and the “apparent Kd” value [2] was 29.4 nM.
“GCCAUCAUAUGAGGAUAUGACACCGAAACGGUGUCAGAAGGCAUGUCGAUAGACAUGAGGAUCACCCAUGUUUACAUGAUGGCA” was tested, and the “apparent Kd” value [3] was 91.5 nM and the “apparent Kd” value [4] was 20.7 nM.
With “GCCUUAUCGGUCAGGAUAUACAUUUGUUAGUUGUUGUAGAAGGGACAUGAGGAUCACCCAUGUACAUUACAUUG” the “apparent Kd” value [1] was 22.4 nM and the “apparent Kd” value [2] was 40.3 nM.
“CCGGAAAUGGAGGAUAUCGUAUCGGAUACGAUACGAGAAGGCUAUACAUGAGGAUCACCCAUGUGUCCUACCGG” was tested, and the “apparent Kd” value [1] was 12.6 nM and the “apparent Kd” value [2] was 20.1 nM.
“GACUUUUCUGAGGAUAUUGCAUCACCCGAUCUAUAAGAAGGCAGAACAUGAGGAUCACCCAUGUGGGUUUCUAG” was tested, and the “apparent Kd” value [1] was 24.7 nM and the “apparent Kd” value [2] was 33.6 nM.
“CCUUUGAAGAUCCUAGAUUUCGACAUGAGGAUCACCCAUGUGCAGGAUAUCGUGCCAGUGAUGUGCGAGAAGGGCAGUCUCUGC” was tested, and the “apparent Kd” value [1] was 50.8 nM and the “apparent Kd” value [2] was 55 nM.
In the case of “CUGACGCAAGCAGGAUAUCUACUGGCGAUGGUACAUGAGGAUCACCCAUGUAGAGAAGGGCUAAGUGGAAGGAUAAAAUAAAAG”, the “apparent Kd” value [1] is reported as 110 nM and the “apparent Kd” value [2] is reported as 120 nM.
For “CGGGAUAGGAAGGGCGAAAGCCCACAUGAGGAUCACCCAUGUAGAAGGCGGGCCGCAACGCGGCCCGAGGAUAUACACUAUCCA”, the “apparent Kd” value [1] was 6.63 nM and the “apparent Kd” value [2] was 12.7 nM.
With “UUGGACGUCGUAGGAUAUGUAAGAUAUUCCUACAUGAGGAUCACCCAUGUUGACAUGGAAGAAGGACAGAAGGACGAUGUCCAU” the “apparent Kd” value [3] was 6.47 nM and the “apparent Kd” value [4] was 4.87 nM.
In the case of “UUAAAUUAGUAGAAGGACGGAGAGUAUAAAGUCGUAGGAUAUACAUAAGACAUGAGGAUCACCCAUGUAAGUUUGUGAGGUAUG”, the “apparent Kd” value [1] is reported as 14.8 nM and the “apparent Kd” value [2] is reported as 15.3 nM.
In the case of “ACCUUACAUGAGGAUCACCCAUGUCAGGAUAUCUCGGGCGACCGAGGGCCGGCCGCCCAGAGAAGGGACGAGGA”, the “apparent Kd” value [1] is reported as 12.5 nM and the “apparent Kd” value [2] is reported as 13.9 nM.
In the case of “ACGCUUUGGGAGAAGGUACGUUAAUUAUUUUCCACAUGAGGAUCACCCAUGUAAGGAUAUCCCGGCGUGAAAUAGGCUACAGCA”, the “apparent Kd” value [1] is reported as 6.71 nM and the “apparent Kd” value [2] is reported as 8.08 nM.
“CAGCGAUAGCUGAACAAUCUAUCACAGGAUAUUCAUGAAACAUGAGGAUCACCCAUGUGAAAUUGGGAGAAGGGUGAUAGAUUG” was tested, and the “apparent Kd” value [3] was 12.7 nM and the “apparent Kd” value [4] was 5.36 nM.
In the case of “UGGAAAUGCGAGAAGGACAUGAGGAUCACCCAUGUAGGAUAUCGACCUAGGUGCAGAUCGUUAUAGGAUCUCUUCGCUUGUAGG”, the “apparent Kd” value [3] is reported as 16.5 nM and the “apparent Kd” value [4] is reported as 7.08 nM.
In the case of “CGUUGUUGCGCAGGAUAUGCAUUGGAUUACAAUGCAGAAGGGCGAUUACAUGAGGAUCACCCAUGUGUCGACAAUAAGGAAGAG”, the “apparent Kd” value [3] is reported as 35.9 nM and the “apparent Kd” value [4] is reported as 34 nM.
For “GGUGCGUAUGUGAGGAUAUGCUGGUCCUUGGAUCAGCAGAAGGCACAUGAGGAUCACCCAUGUGGUGUCGUUCC”, the “apparent Kd” value [1] was 397 nM and the “apparent Kd” value [2] was 29.3 nM.
“ACUAUACGAGGAUAUACUGUCAGGCCUCAGACAUAAAUAAGACAUGAGGAUCACCCAUGUAGAAGGCGUUUACU” was tested, and the “apparent Kd” value [1] was 31.3 nM and the “apparent Kd” value [2] was 48 nM.
“GUGUCUUGGGAGAAGGCCGAUAGCAAAGCUAUCGGAGGAUAUUCAUACCGGAAACGGACAUGAGGAUCACCCAUGUGGCACAAA” was tested, and the “apparent Kd” value [3] was 1130 nM and the “apparent Kd” value [4] was 36.8 nM.
“AGUCGGAGCAGAGGAUAUUACAUGAGGAUCACCCAUGUGGAAGAACCAAGCUGGAAACAGCAAUGUAAGAAGGCUGCUCCGACA” was tested, and the “apparent Kd” value [1] was 918 nM and the “apparent Kd” value [2] was 430 nM.
For “AACAAGCAAGGAUAUACAUGAGGAUCACCCAUGUCGUCUAAACGUACAUGCUACUCUUGUAGAAGGUGCAAAAU”, the “apparent Kd” value [1] was 129 nM and the “apparent Kd” value [2] was 537 nM.
